Assay results reported in ChEMBL document CHEMBL4619761, “Biosurfactants from Marine Cyanobacteria Collected in Sabah, Malaysia” (J Nat Prod, 2020).
Active and inactive are the calls of the source. The calls are words filed in the database; no cut-off is given here.

Assays:
MCF7 = test: Cytotoxicity against human MCF7 cells incubated for 72 hrs by MTT assay; format: functional, cell-based; settings: MCF7, 72 h
[1] = Biosurfactant activity assessed as diameter of clear zone at 10 mg/ml by oil displacement assay; format: functional
In short: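 Oil displacement assay as an indirect measure of surface activity: sample tested at 10 mg/mL and the clear-zone diameter measured. SDS and pluronic F-68 were run at the same concentration for reference.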

[2] = Biosurfactant activity assessed as Critical micelle concentration of compound; format: physicochemical
Amphibalanus amphitrite = test: Antifouling activity against Amphibalanus amphitrite at 0.88 ug/ml; format: functional, organism-based
[3] = Biosurfactant activity assessed as reduction in surface tension of aqueous solution at 10 to 1200 ug/ml by ring method; format: functional
In short: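 Surface tension of aqueous solutions (10−1200 μg/mL) measured by the ring method on a Du Noüy tensiometer with a platinum ring at 25 °C, in triplicate. The instrument was calibrated against pure H2O before each set. CMC was taken from the breakpoint of the surface tension versus log bulk concentration curve.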

Row | Structure (SMILES) | Activity [1] | CMC [2] | IC50 (MCF7) | Activity [3] | other results
1 | COC[C@@H](COC(C)=O)N(C)C(=O)CC/C=C/CCCCC(Cl)CCCCCCCC(Cl)Cl (stereo not given in full) | – | – | > 10 µg/mL | – | –
2 | CCCCCCCCC(Cl)CCCC/C=C/CCC(=O)N(C)[C@H](CO)COC (stereo not given in full) | – | – | > 10 µg/mL | – | –
3 | CCCCCCCCCCCCCCC/C=C(\C)C(=O)N[C@@H](CO)COC | – | 0.78 mM | – | Active | Activity (Amphibalanus amphitrite): Active

More lines, main results first:

Row | Activity [1] | CMC [2] | Structure (SMILES) | IC50 (MCF7) | Activity [3] | other results
4 | 90 mm | – | COC[C@@H](COC(C)=O)N(C)C(=O)CC/C=C/CCCC[C@H](Cl)CCCCCCCCCl | > 10 µg/mL | – | –
5 | – | 0.34 mM | COC[C@@H](CO)N(C)C(=O)CC/C=C/CCCC[C@H](Cl)CCCCCCCCCl | – | Active | –
6 | 84 mm | – | CCCCCCCCCCCCOS(=O)(=O)[O-].[Na+] | – | – | –
